Calls of active or inactive are those of the source. The calls are words filed in the database; no cut-off is given here.
How the values were obtained:
[1] = biological target: Tyrosine-protein kinase Lyn (Homo sapiens, UniProt P07948); experiment: Inhibition of LYN-A expressed in Sf9 cells preincubated for 60 mins measured after 60 mins by TR-FRET Assay
Outline: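 The compound was pre-incubated with the kinase before the enzymatic reaction was started. IC50 values are averages of two or more determinations.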

[2] = biological target: Tyrosine-protein kinase Lck (Homo sapiens, UniProt P06239); experiment: Inhibition of C-terminal His6-tagged human full-length LCK expressed in Sf9 cells preincubated for 60 mins measured after 60 mins by TR-FRET Assay
[3] = AUC (0 to infinity) in mouse at 10 mg/kg, po; type: ADME, organism-based; parameters: time infinity, dose 10 mg/kg, route oral; conditions: plasma
[4] = Half life in mouse at 2 mg/kg, iv; type: ADME, organism-based; parameters: dose 2 mg/kg, route intravenous; conditions: in vivo
[5] = Clearance in mouse at 2 mg/kg, iv; type: ADME, organism-based; parameters: dose 2 mg/kg, route intravenous; conditions: in vivo
[6] = Tmax in mouse at 10 mg/kg, po; type: ADME, organism-based; parameters: dose 10 mg/kg, route oral; conditions: in vivo
Outline: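 Mouse pharmacokinetics from single dosing at 2 mg/kg iv and 10 mg/kg po. The study derived AUC, T1/2, clearance, Vss, Tmax, Cmax and oral bioavailability (%F) from the paired iv and po arms.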

[7] = biological target: Ephrin type-B receptor 3 (Homo sapiens) (UniProt P54753); experiment: (§1) Inhibition of EPHB3 relative to control; conditions: concentration not given here
Ephrin type-B receptor 3 = Ephrin type-B receptor 3 (Homo sapiens, UniProt P54753); experiment: as §1
[8] = biological target: Protein-tyrosine kinase 6 (Homo sapiens) (UniProt Q13882); experiment: Inhibition of BRK relative to control; conditions: concentration not given here
Mus musculus [9] = experiment: Antiarthritic activity in C57BL/6 mouse assessed as inhibition of T-independent type 2 antigen-induced NP-specific IgM antibody titer production administered qd for 7 days by ELISA; type: functional, organism-based; conditions: C57BL6
Outline: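 Female C57BL/6 mice, 8–10 weeks old, immunized ip with NP(109)-Ficoll (TI-2 antigen). Compound or vehicle given po daily for 7 days, starting 1 day before immunization. Serum was collected 6 days after immunization, and NP-specific IgM and IgG3 titers were measured by ELISA.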

Mus musculus [10] = experiment: Antiarthritic activity in DBA/1 JBomTac mouse collagen-induced arthritis model assessed as inhibition of disease progression at 10 mg/kg, po qd measured on day 7 to 22; type: functional, organism-based; parameters: dose 10 mg/kg
Outline: (§2)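 Semi-therapeutic collagen-induced arthritis model. Blinded paw scoring used a 0–4 scale, reported as mean and SEM. Comparison to vehicle used Student's t-test, P <0.05.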

Mus musculus [11] = experiment: Antiarthritic activity in DBA/1 JBomTac mouse collagen-induced arthritis model assessed as inhibition of disease progression at 3 mg/kg, po qd measured on day 5 to 22; type: functional, organism-based; parameters: dose 3 mg/kg; outline: as §2
Mus musculus [12] = experiment: Antiarthritic activity in DBA/1 JBomTac mouse collagen-induced arthritis model assessed as inhibition of disease progression at 1 mg/kg, po qd measured on day 19 to 22; type: functional, organism-based; parameters: dose 1 mg/kg; outline: as §2
[13] = biological target: RAC-alpha serine/threonine-protein kinase (Homo sapiens) (UniProt P31749); experiment: Inhibition of AKT1 relative to control; conditions: concentration not given here
[14] = biological target: Serine/threonine-protein kinase Chk1 (Homo sapiens) (UniProt O14757); experiment: Inhibition of CHEK1 relative to control; conditions: concentration not given here
[15] = biological target: Serine/threonine-protein kinase Chk2 (Homo sapiens) (UniProt O96017); experiment: Inhibition of CHEK2 relative to control; conditions: concentration not given here
[16] = biological target: Receptor tyrosine-protein kinase erbB-2 (Homo sapiens) (UniProt P04626); experiment: Inhibition of HER2 relative to control; conditions: concentration not given here
[17] = biological target: Vascular endothelial growth factor receptor 1 (Homo sapiens) (UniProt P17948); experiment: Inhibition of FLT1 relative to control; conditions: concentration not given here
[18] = biological target: Vascular endothelial growth factor receptor 3 (Homo sapiens) (UniProt P35916); experiment: Inhibition of FLT4 relative to control; conditions: concentration not given here
[19] = biological target: Serine/threonine-protein kinase mTOR (Homo sapiens) (UniProt P42345); experiment: Inhibition of FRAP1 relative to control; conditions: concentration not given here
[20] = biological target: Tyrosine-protein kinase FRK (Homo sapiens, UniProt P42685); experiment: Inhibition of FRK relative to control
[21] = biological target: Glycogen synthase kinase-3 alpha (Homo sapiens) (UniProt P49840); experiment: Inhibition of GSK3A relative to control; conditions: concentration not given here
[22] = biological target: Glycogen synthase kinase-3 beta (Homo sapiens) (UniProt P49841); experiment: Inhibition of GSK3B relative to control; conditions: concentration not given here
[23] = biological target: Tyrosine-protein kinase HCK (Homo sapiens) (UniProt P08631); experiment: Inhibition of HCK relative to control; conditions: concentration not given here
[24] = biological target: Insulin receptor (Homo sapiens) (UniProt P06213); experiment: Inhibition of INSR relative to control; conditions: concentration not given here
[25] = biological target: Mitogen-activated protein kinase 1 (Homo sapiens) (UniProt P28482); experiment: Inhibition of MAPK1 relative to control; conditions: concentration not given here
[26] = biological target: Mitogen-activated protein kinase 10 (Homo sapiens) (UniProt P53779); experiment: Inhibition of JNK3 relative to control; conditions: concentration not given here
[27] = system: Hepatocyte growth factor receptor (Homo sapiens), P08581 [M1250T]; experiment: Inhibition of MET M1250T mutant relative to control; conditions: concentration not given here
[28] = biological target: High affinity nerve growth factor receptor (Homo sapiens) (UniProt P04629); experiment: Inhibition of NTRK1 relative to control; conditions: concentration not given here
[29] = biological target: Serine/threonine-protein kinase Nek2 (Homo sapiens) (UniProt P51955); experiment: Inhibition of NEK2 relative to control; conditions: concentration not given here
[30] = biological target: Phosphatidylinositol 4-phosphate 3-kinase C2 domain-containing subunit beta (Homo sapiens) (UniProt O00750); experiment: Inhibition of PI3K-C2 beta relative to control; conditions: concentration not given here
[31] = biological target: Protein kinase C alpha type (Homo sapiens) (UniProt P17252); experiment: Inhibition of PRKCA relative to control; conditions: concentration not given here
[32] = biological target: Receptor-interacting serine/threonine-protein kinase 2 (Homo sapiens) (UniProt O43353); experiment: Inhibition of RIPK2 relative to control; conditions: concentration not given here
[33] = biological target: Ribosomal protein S6 kinase alpha-1 (Homo sapiens) (UniProt Q15418); experiment: Inhibition of RSK1 relative to control; conditions: concentration not given here
[34] = biological target: Proto-oncogene tyrosine-protein kinase Src (Homo sapiens, UniProt P12931); experiment: Inhibition of SRC relative to control; conditions: concentration not given here
[35] = biological target: Tyrosine-protein kinase SYK (Homo sapiens) (UniProt P43405); experiment: Inhibition of SYK relative to control; conditions: concentration not given here

Tyrosine-protein kinase FRK, sequence (P42685 whole entry): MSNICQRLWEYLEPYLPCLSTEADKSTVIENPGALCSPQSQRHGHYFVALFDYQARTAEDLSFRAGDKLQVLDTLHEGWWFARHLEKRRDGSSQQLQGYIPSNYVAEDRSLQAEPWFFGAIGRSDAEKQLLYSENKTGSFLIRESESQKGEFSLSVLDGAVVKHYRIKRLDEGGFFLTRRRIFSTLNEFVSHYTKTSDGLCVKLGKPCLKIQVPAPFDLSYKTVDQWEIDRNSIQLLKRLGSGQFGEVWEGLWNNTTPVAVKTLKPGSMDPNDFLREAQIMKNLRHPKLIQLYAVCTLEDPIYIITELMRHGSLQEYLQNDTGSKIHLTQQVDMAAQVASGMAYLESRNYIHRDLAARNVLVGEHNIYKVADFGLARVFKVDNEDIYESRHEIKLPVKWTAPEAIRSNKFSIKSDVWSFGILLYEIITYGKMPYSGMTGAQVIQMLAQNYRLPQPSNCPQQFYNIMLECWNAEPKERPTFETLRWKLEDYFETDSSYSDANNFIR
Insulin receptor (Homo sapiens), sequence (P06213 28-758 limits assumed): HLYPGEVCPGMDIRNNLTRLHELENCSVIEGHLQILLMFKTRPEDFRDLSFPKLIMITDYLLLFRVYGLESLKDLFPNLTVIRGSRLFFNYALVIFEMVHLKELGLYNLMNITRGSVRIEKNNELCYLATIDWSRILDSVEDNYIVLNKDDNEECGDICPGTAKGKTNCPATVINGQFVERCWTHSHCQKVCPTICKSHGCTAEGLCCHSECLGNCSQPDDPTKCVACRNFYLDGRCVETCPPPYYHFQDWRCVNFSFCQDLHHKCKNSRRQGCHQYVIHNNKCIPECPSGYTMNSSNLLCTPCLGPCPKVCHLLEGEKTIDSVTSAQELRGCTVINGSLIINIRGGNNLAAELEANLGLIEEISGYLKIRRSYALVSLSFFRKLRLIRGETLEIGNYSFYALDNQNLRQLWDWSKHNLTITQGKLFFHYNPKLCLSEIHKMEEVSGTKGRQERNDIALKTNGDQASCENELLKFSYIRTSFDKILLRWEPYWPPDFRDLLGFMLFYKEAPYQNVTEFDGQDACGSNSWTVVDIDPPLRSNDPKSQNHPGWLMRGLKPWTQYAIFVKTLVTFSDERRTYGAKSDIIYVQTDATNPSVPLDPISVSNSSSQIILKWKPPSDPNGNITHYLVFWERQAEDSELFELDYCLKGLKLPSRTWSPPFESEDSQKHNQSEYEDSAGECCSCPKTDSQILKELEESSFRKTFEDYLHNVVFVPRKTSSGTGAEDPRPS
Insulin receptor (Homo sapiens), sequence (P06213 763-1382 limits assumed): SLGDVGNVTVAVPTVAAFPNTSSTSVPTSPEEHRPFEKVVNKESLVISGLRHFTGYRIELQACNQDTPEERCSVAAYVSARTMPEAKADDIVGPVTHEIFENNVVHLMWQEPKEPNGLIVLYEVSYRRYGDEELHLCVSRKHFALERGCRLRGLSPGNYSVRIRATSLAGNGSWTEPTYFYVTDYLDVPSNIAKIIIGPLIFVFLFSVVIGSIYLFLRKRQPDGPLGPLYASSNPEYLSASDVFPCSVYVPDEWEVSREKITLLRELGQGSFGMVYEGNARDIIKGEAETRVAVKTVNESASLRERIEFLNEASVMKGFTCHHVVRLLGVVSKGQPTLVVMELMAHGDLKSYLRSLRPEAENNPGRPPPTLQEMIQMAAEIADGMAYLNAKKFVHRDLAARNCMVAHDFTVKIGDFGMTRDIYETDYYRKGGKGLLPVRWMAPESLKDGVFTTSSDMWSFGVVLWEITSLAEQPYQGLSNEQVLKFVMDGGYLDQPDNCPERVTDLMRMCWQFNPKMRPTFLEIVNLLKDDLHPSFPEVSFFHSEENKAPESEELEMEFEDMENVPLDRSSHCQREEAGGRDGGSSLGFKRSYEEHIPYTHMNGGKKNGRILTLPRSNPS
Ephrin type-B receptor 3 (Homo sapiens), sequence (P54753 whole entry): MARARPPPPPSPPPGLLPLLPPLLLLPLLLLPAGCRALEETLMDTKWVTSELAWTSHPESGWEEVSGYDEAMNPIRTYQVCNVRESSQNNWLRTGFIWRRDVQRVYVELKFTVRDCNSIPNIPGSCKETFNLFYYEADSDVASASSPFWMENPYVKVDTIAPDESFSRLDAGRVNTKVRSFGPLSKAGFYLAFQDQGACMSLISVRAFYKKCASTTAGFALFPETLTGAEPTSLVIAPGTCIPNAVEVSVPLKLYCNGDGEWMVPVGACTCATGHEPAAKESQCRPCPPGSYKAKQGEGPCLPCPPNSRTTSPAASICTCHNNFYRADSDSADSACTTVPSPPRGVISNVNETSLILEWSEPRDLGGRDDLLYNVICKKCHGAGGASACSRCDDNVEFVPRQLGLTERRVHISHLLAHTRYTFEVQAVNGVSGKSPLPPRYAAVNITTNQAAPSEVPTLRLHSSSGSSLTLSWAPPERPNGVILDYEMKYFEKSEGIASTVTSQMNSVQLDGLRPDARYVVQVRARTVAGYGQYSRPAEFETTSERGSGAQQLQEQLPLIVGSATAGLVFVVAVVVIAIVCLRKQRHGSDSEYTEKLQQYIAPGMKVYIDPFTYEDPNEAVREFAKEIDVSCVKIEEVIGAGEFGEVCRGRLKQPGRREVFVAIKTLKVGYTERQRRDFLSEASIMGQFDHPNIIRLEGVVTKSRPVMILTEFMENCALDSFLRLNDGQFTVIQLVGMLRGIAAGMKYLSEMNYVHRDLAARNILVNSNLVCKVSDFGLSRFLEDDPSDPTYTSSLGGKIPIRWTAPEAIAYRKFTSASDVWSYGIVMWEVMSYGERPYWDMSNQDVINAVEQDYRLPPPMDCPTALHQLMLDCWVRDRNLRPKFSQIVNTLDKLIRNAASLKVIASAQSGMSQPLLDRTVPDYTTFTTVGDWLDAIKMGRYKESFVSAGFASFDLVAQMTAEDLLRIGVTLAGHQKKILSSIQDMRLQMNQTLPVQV
Ephrin type-B receptor 3, sequence (P54753 whole entry): as above
Mitogen-activated protein kinase 10 (Homo sapiens), sequence (P53779 whole entry): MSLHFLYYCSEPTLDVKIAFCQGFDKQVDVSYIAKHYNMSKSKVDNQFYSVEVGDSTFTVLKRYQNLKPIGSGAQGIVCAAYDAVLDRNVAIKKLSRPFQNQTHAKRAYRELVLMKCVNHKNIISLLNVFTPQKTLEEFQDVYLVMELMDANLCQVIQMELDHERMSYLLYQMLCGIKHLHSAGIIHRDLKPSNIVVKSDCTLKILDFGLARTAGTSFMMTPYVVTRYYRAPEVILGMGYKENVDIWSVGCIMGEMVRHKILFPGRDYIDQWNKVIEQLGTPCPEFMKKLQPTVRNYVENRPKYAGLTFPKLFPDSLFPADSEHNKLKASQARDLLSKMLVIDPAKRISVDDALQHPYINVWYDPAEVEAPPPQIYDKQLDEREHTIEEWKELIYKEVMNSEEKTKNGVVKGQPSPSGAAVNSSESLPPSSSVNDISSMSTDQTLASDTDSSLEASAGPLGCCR
Tyrosine-protein kinase Lyn, sequence (P07948 whole entry): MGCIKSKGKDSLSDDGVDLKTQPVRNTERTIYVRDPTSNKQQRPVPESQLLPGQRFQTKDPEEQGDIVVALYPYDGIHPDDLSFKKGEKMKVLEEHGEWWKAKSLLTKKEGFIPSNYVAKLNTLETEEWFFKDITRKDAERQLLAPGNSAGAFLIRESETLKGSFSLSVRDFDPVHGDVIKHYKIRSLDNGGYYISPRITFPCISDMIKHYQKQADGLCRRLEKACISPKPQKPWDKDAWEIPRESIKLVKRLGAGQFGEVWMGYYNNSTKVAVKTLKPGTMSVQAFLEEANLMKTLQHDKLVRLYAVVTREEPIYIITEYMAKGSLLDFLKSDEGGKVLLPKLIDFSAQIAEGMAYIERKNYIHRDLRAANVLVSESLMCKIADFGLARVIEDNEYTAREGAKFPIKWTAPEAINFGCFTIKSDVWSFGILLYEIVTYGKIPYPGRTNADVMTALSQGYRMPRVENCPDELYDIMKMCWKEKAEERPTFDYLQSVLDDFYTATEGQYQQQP
RAC-alpha serine/threonine-protein kinase (Homo sapiens), sequence (P31749 whole entry): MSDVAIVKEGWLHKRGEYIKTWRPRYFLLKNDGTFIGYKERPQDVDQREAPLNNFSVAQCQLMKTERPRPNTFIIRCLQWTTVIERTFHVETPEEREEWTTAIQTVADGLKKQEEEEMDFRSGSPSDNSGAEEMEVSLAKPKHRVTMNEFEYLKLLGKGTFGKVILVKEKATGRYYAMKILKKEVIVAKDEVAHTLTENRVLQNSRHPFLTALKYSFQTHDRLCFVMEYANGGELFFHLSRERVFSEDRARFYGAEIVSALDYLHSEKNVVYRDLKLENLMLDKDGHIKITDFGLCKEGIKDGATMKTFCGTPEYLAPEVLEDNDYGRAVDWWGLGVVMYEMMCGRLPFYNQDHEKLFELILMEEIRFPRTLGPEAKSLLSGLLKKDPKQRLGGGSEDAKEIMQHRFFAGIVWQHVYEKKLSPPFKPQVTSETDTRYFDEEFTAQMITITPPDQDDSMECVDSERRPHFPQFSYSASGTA

Compound `Cc1ccccc1Nc1nc2cc(F)c(N(C)C(=O)/C=C/CN(C)C)cc2n2cncc12` has an IC50 [1] of 353 nM, an IC50 [2] of 755 nM and an AUC(0-inf) [3] of 876 ng·h/mL. The half-life [4] was 1.5 h, the clearance [5] was 63 mL/min/kg and the Tmax [6] was 3 h. For the same compound, the inhibition [7] was 50%, the IC50 (Ephrin type-B receptor 3) was 350 nM and the inhibition [8] was -4%. For the same compound, the inhibition (Mus musculus [9]) was “Dose-dependent effect”, the Activity (Mus musculus [10]) was “Active” and the Activity (Mus musculus [11]) was “Active”. For the same compound, the Activity (Mus musculus [12]) was “Active”, the inhibition [13] was 4% and the inhibition [14] was 8%. It also gave an inhibition [15] of 19%, an inhibition [16] of 19% and an inhibition [17] of 1%. For the same compound, the inhibition [18] was 6%, the inhibition [19] was 0% and the IC50 [20] was 611 nM. For the same compound, the inhibition ([20]; concentration not given here) was 60%, the inhibition [21] was 8% and the inhibition [22] was 6%. It also gave an inhibition [23] of 5%, an inhibition [24] of -5% and an inhibition [25] of -4%. For the same compound, the inhibition [26] was 0%, the inhibition [27] was 5% and the inhibition [28] was 8%. The inhibition [29] was 10%, the inhibition [30] was 11% and the inhibition [31] was -6%. It also gave an inhibition [32] of 8%, an inhibition [33] of 0% and an inhibition [34] of 43%. For the same compound, the inhibition [35] was 0%.

Reference: ChEMBL document CHEMBL1914368, “Imidazo[1,5-a]quinoxalines as irreversible BTK inhibitors for the treatment of rheumatoid arthritis” (Bioorg Med Chem Lett, 2011)
